From ChEMBL document CHEMBL2401719, “The development of a new class of inhibitors for betaine-homocysteine S-methyltransferase” (Eur J Med Chem, 2013) come the findings set out here.

Test [1] deals with T1, Betaine--homocysteine S-methyltransferase 1 (Homo sapiens, UniProt Q93088).
T1 sequence (Q93088 whole entry): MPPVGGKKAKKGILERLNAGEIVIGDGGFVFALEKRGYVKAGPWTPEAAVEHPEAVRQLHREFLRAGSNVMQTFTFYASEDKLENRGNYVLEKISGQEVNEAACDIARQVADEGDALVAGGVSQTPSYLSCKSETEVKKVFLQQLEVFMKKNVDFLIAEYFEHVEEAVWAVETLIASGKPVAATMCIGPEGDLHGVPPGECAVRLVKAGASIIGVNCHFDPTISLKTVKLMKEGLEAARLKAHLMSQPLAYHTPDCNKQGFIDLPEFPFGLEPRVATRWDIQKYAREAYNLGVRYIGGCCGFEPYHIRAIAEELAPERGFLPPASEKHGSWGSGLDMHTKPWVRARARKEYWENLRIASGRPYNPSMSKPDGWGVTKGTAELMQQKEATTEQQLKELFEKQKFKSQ
The test is described as follows: Inhibition of human recombinant BHMT using N-methyl-[14C]-betaine/D,L-homocysteine as substrate after 30 mins by scintiillation counting analysis. In short, it runs like this: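 Human recombinant BHMT assayed in pH 7.5 buffer with 2 mM betaine and 1 mM D,L-homocysteine. Each IC50 data point was run in duplicate.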

For test [2], the target named is T2, Betaine--homocysteine S-methyltransferase 1 (Homo sapiens) (UniProt Q93088).
T2 sequence (whole entry): T1 sequence (Q93088 whole entry)
As to the kind of experiment: Inhibition of human recombinant BHMT using N-methyl-[14C]-betaine/D,L-homocysteine as substrate at 20 uM after 30 mins by scintiillation counting analysis. In short, it runs like this:
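Human recombinant BHMT assayed in pH 7.5 buffer with 0.25 mM betaine and 0.1 mM D,L-homocysteine, compound at a single fixed concentration. Percent inhibition is the average of triplicates, with data reproducible within ±15%.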

For orientation: IC50 means the point on the concentration scale where inhibition reaches its midpoint. For orientation: inhibition means the change of the read-out against control, counted positive when it falls. Consider `CC(C)(CCSCCC(N)[PH](=O)O)CC(=O)O` (racemic), for which the IC50 in test [1] stood at 1.1 µM. Besides, in test [2], the inhibition is 99%.

For the molecule `O=C(O)CCCCS[C@H]1CN[C@H](C(=O)O)C1`, the inhibition in test [2] was found to be 0%.

As to `CNC(=O)C(N)CCSCCCCC(=O)O` (racemic), the inhibition in test [2] was found to be 8%.

`NC(CCSCCCCC(=O)O)P(=O)(O)O` (racemic): the IC50 in test [1] turned out to be 219 µM. For the same molecule, the inhibition in test [2] is 58%.

Take `NC(CCSCCCCC(=O)O)[PH](=O)O` (racemic): the half-maximal inhibitory concentration (IC50) in test [1] came to 5 µM. The inhibition in test [2] was 95%.

Regarding `NC(CCSCCCCC(=O)O)c1nnn[nH]1` (racemic), the inhibition in test [2] stood at 0%.

For the molecule `CS(=O)(=O)NC(=O)C(N)CCSCCCCC(=O)O` (racemic), the inhibition in test [2] was determined as 67%.

On to `NC(=O)C(N)CCSCCCCC(=O)O` (racemic), for which the inhibition in test [2] worked out at 17%.

In the case of `N#CC(N)CCSCCCCC(=O)O` (racemic), in test [2], the inhibition was found to be 9%.

In the case of `NC(CCSCCCCC(=O)O)c1nc(=O)o[nH]1` (racemic), the inhibition in test [2] turned out to be 15%.

Turning to `O=C(O)CCCCS[C@@H]1CN[C@H](C(=O)O)C1`, the inhibition in test [2] was determined as 24%.

Take `NC(CCSCCCCC(=O)O)C(=O)N1CCCCC1` (racemic): the inhibition in test [2] was determined as 9%.

As for `NNC(=O)C(N)CCSCCCCC(=O)O` (racemic), the inhibition in test [2] is 28%.
